3 molecules from paper PMC8178204 (Cancer research, 2021) can be followed below.

Structures are written as SMILES.

Series [1] concerns LC3, p62, LAMP2. As to the kind of experiment: Immunoblot time course of autophagy-degraded proteins in SW480 cells. It is filed as cell-based, human. As to conditions: for p62 accumulation, p38MAPK inhibitor alone: SW480, 1 or 3 days. A general note: Immunoblotting shows a protein as a band on a membrane.
Series [2] has as its system MCF10A cells. As to the kind of experiment: Cell survival of MCF10A cells after p38MAPK siRNA depletion. It is filed as cell-based, human. As to conditions: 0.5 μM WX8, 3 days.
Series [3] concerns LC3, p62. It is filed as cell-based, human. As to conditions: 0.5 μM WX8, all four cell lines.
In series [4] the test system is SW480 colon adenocarcinoma xenografts. As to the kind of experiment: SW480 xenograft in nude mice. Particulars: for reduction of tumor growth: 20 mg/kg WX8 and/or 12.5 mg/kg SB202190, day 22; for Ki-67 positive tumor cells: tumor sections.
The subject of series [5] is HCT116 and A375 (sensitive), WI38 and Hs27 (resistant) cell lines. As to the kind of experiment: Cell survival, sensitive versus resistant cell lines. It is filed as cell-based, human.
Series [6] concerns Cathepsin D. As to the kind of experiment: Cathepsin D maturation in SW480 cells. As to conditions: SW480, 0.125 μM WX8 with or without 5 μM SB202190. It is filed as cell-based, human. In a few lines:
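SW480 cells were cultured for the indicated times with 0.125 μM WX8, 5 μM SB202190, or both, each diluted 1:1,000 from DMSO stocks, with DMSO as vehicle. Cells were trypsinized and pooled with unattached cells, then lysed in SDS sample buffer. Precursor and mature Cathepsin D were immunoblotted (nitrocellulose, peroxidase secondary, chemiluminescence) and quantified by densitometry of low-exposure images.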

Series [7] relates to 12 cancer lines. In words: Cell survival after 3 days, viable cell count with FACS. It is filed as cell-based, human. Particulars: read-out: median IC50 (concentration that cause 50% reduction in cell survival), 3 days of treatment.
Series [8] deals with 8 normal fibroblast cell lines. Described as above. It is filed as cell-based, human. Particulars: read-out: median IC50 (concentration that cause 50% reduction in cell survival), 3 days of treatment.
Series [9] relates to SW480 cells. In words: Cell survival, dead cells and proliferation of SW480 cells. As to conditions: SW480, 0.125 μM WX8 and/or 5 μM SB202190. The class given is cell-based, human.
Where [10] appears, read: SW480, 0.125 μM WX8 and/or 5 μM SB202190.
Where [11] appears, read: 20 mg/kg WX8 and/or 12.5 mg/kg SB202190.

As to `CC(C)(C)Cn1c(N)nc2ccc(-c3[nH]c(C(C)(C)C)nc3-c3ccc(F)cc3)nc21` [LY2228820], the “p62 accumulation, p38MAPK inhibitor alone” value in [1] is “caused accumulation of p62”.

Consider `C(=N\Nc1nc(Nc2ccccc2)nc(N2CCOCC2)n1)/c1c[nH]c2ccccc12` [WX8], for which, in series [2] (control siRNA-transfected cells), the “reduction of cell survival” value was 20%. In addition, in [2] (highest levels of p38MAPK depletion), the “reduction of cell survival” value was determined as 65%. Moreover, in series [1] (setting [10]), the LAMP2 level increase result is on record as “about 3 fold”; the p62 level increase entry is “about 3 fold”; the “time course of LC3 and p62 protein levels” value was “peaked on day 2”; the “total LC3 protein accumulation above initial levels” value was found to be 5 fold. In series [3], the “Total LC3 and the LC3-II/I ratio” value is given as “increased”; the p62 level entry is “p62 accumulation”. Also, in series [4] (daily intraperitoneal), the “reduction of tumor growth” value came to 22%. Besides, the “Ki-67 positive tumor cells” value in series [4] (setting [11]) is given as “about 75%”. The “difference in sensitivity to WX8 between sensitive and resistant cell lines” value in series [5] is given as “approximately 16 fold”. Moreover, in series [6], the “day at which active Cathepsin D reappeared” value amounted to 3 days. In addition, the IC50 in [7] came to 200 nM. Besides, the IC50 in series [8] turned out to be 2700 nM. For the same molecule, the “effect on proliferation (cell divisions per day) over time” value in series [9] was “reduced proliferation for up to two days”.

On to `Oc1ccc(-c2nc(-c3ccncc3)c(-c3ccc(F)cc3)[nH]2)cc1` [SB202190], for which, in series [1] (setting [10]), the LAMP2 level increase entry is on record as “about 3 fold”, the p62 level increase entry is recorded as “about 3 fold” and the “total LC3 protein accumulation above initial levels” value was 2 fold. In addition, the “p62 accumulation, p38MAPK inhibitor alone” value in [1] is “caused accumulation of p62”. Further, the “adverse effects (mouse behavior, body weight)” value in series [4] (daily intraperitoneal, 20 mg/kg WX8 and/or 12.5 mg/kg SB202190) is recorded as “No adverse effects were apparent”. Moreover, the “reduction of tumor growth” value in series [4] (daily intraperitoneal) was determined as 28%. Besides, the “Ki-67 positive tumor cells” value in [4] (setting [11]) was “about 75%”. The “effect on proliferation (cell divisions per day) over time” value in series [9] was “reduced proliferation for up to two days”.
